Data: ChEMBL document CHEMBL1143823, “Addition of a C-terminal cysteine improves the anti-herpes simplex virus activity of a peptide containing the human immunodeficiency virus type 1 TAT protein transduction domain” (Antimicrob Agents Chemother, 2007)
Blank lines part the entries; values can stand above or below the compound they belong to. Active and inactive are the calls of the source. The calls are words filed in the database; no cut-off is given here.

Tests used:
Human alphaherpesvirus 1 [1] = test: Inhibition of HSV1 hrR3S syncytium formation in african green monkey Vero cells assessed as reduction of beta-galactosidase activity at 100 uM; format: functional; design: scale not given: the % may be the effect or the level left
Outline: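 Confluent Vero (2.0 × 10^5 cells/well) infected with syncytial hrR3S (MOI 0.02 to 0.05) 1 to 2 h at 37°C, rinsed, then held up to 24 h at 37°C in carbonate-buffered serum DMEM with neutralizing anti-HSV-1 antibody (50-fold dilution) ± peptide. Fusion read as initial β-galactosidase rate in NP-40 lysates with CPR-Gal at 570 nm.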

Human alphaherpesvirus 1 [2] = test: Inhibition of HSV1 entry in african green monkey Vero cells assessed as beta-galactosidase activity for 1 hr at 37 degC; format: functional, organism-based; conditions: Human alphaherpesvirus 1, Vero
Outline: (§1)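 HSV-1 hrR3 (MOI 0.02–0.03) adsorbed to precooled Vero cells 1 h at 4°C and rinsed. Peptide added at 4°C, shifted to 37°C for 1 h of entry. Peptide rinsed off; pH 3 citrate 60 s. Lysis at 6 h, initial β-galactosidase rate (CPR-Gal, 570 nm) relative to mock, minus cycloheximide background; triplicates.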

Human alphaherpesvirus 1 [3] = test: Inhibition of HSV1 attachment in african green monkey Vero cells at 100 uM at 37 degC; format: functional; conditions: Human alphaherpesvirus 1, Vero
Vero = test: Cytotoxicity against african green monkey Vero cells by trypan blue exclusion assay; format: cell-based; conditions: chlorocebus sabaeus
Outline: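 Viability by trypan blue exclusion in Vero cells after peptide exposure.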

Human alphaherpesvirus 1 [4] = test: Antiviral activity against HSV1 in african green monkey Vero cells assessed as viral inactivation after 1 hr at 37 degC; format: functional, organism-based; conditions: Human alphaherpesvirus 1, Vero
Outline: (§2)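 hrR3 virions (1×10^6–6×10^6 PFU/ml) in serum-free DMEM incubated with peptide 1 h at 37°C. Free peptide removed by 1,000-fold dilution or by pelleting at 14,000 × g. Infectivity then titrated on Vero cells in triplicate by lysate β-galactosidase or X-Gal staining. EC50 from dose-response curves.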

Human alphaherpesvirus 1 [5] = test: Antiviral activity against HSV1 in african green monkey Vero cells assessed as resistance to viral infection after 1 hr at 37 degC; format: functional, organism-based; conditions: Human alphaherpesvirus 1, Vero
Outline: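 Vero monolayers exposed to peptide 1 h at 37°C, rinsed three times, infected with hrR3 (MOI 0.01) 1 h at 37°C without peptide. pH 3 citrate inactivates extracellular virus; lysate β-galactosidase (CPR-Gal, 570 nm) read 6 h later. EC50 from dose-response, triplicates per concentration.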

Human alphaherpesvirus 1 [6] = test: Antiviral activity against HSV1 hrR3S infected african green monkey Vero cells assessed as inhibition of viral cell-cell spread at 100 uM; format: functional, organism-based
Outline: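 Vero cells infected with syncytial hrR3S (MOI 0.02–0.05) for 1–2 h at 37°C, then held up to 24 h at 37°C with 50-fold diluted neutralizing anti-HSV-1 antibody ± peptide. Syncytia viewed by X-Gal staining; fusion quantified as initial rate of lysate β-galactosidase.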

Human alphaherpesvirus 2 [7] = test: Antiviral activity against HSV2 333 pretreated for 1 hr before viral infection at 4 degC by plaque reduction assay; format: functional, organism-based
Outline: (§3)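 Plaque reduction on Vero monolayers with HSV-2 strain 333, 150 PFU/well adsorbed 1 h at 4°C. Peptide added at 4°C, shift to 37°C 10 min later; alternatively cells pretreated 1 h at 4°C with peptide and rinsed before virus. Extracellular virus inactivated; 2% methylcellulose overlay for 2.5 days; crystal violet plaque counts.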

Human alphaherpesvirus 2 [8] = test: Antiviral activity against HSV2 333 assessed by plaque reduction assay; format: functional, organism-based; outline: as §3
Human alphaherpesvirus 2 [9] = test: Antiviral activity against HSV2 333 assessed as resistance against viral infection; format: functional, organism-based
Human alphaherpesvirus 1 [10] = test: Inhibition of HSV1 entry in african green monkey Vero cells assessed as beta-galactosidase activity relative to control […]; format: functional, organism-based; conditions: Human alphaherpesvirus 1, Vero; outline: as §1
Human alphaherpesvirus 1 [11] = test: Inhibition of HSV1 entry in african green monkey Vero cells assessed as beta-galactosidase activity at 30 uM at 33 degC after 40 mins; format: functional, organism-based
Outline: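 Vero cells on strip-well plates with hrR3 adsorbed 1 h at 4°C; entry started by floating the plate at 33°C. Peptide added just before the shift or 35 min after, returning to 33°C at 40 min. At set times, external virus inactivated with pH 3 citrate. Lysed 6 h later; β-galactosidase initial rate read against mock-treated controls, triplicate.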

Human alphaherpesvirus 1 [12] = test: Antiviral activity against HSV1 assessed as Inhibition of VP16 nuclear translocation in african green monkey Vero cells at 300 uM after 1 hr at 37 degC; format: functional; design: scale not given: the % may be the effect or the level left
Outline: (§4)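 Vero cells on poly-L-lysine coverslips; HSV-1 adsorbed 80 min at 4°C (MOI 10). Peptide at 50 μM present for the last 20 min of adsorption and through the 1 h 37°C entry period, or virus pretreated with 300 μM for 1 h at 37°C and then diluted. Cells fixed, anti-VP16 immunofluorescence, 50 cells per group scored for nuclear VP16.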

Human alphaherpesvirus 1 [13] = test: Inactivation of HSV1 in african green monkey Vero cells assessed as beta-galactosidase activity upto 200 uM at 37 degC; format: functional, organism-based; outline: as §2
Human alphaherpesvirus 1 [14] = test: Antiviral activity against HSV1 assessed as Inhibition of VP16 nuclear translocation in african green monkey Vero cells at 50 uM after 1 hr at 4 degC; format: functional; design: scale not given: the % may be the effect or the level left; outline: as §4

EC50 (Human alphaherpesvirus 1 [2]): 2.1 µM
SMILES: N=C(N)NCCC[C@@H](NC(=O)CNC(=O)CCCCCNC(=O)CCCC[C@@H]1SC[C@@H]2NC(=O)N[C@@H]21)C(=O)N[C@H](CCCCN)C(=O)N[C@H](CCCCN)C(=O)N[C@H](CCCNC(=N)N)C(=O)N[C@H](CCCNC(=N)N)C(=O)N[C@H](CCC(N)=O)C(=O)N[C@H](CCCNC(=N)N)C(=O)N[C@H](CCCNC(=N)N)C(=O)N[C@H](CCCNC(=N)N)C(=O)N[C@H](CS)C(=O)O
Activity (Human alphaherpesvirus 1 [1]): 93%
inhibition at 100 µM (Human alphaherpesvirus 1 [3]): 25%
Activity (Vero): Non-toxic

SMILES: N=C(N)NCCC[C@@H](NC(=O)CN)C(=O)N[C@H](CCCCN)C(=O)N[C@H](CCCCN)C(=O)N[C@H](CCCNC(=N)N)C(=O)N[C@H](CCCNC(=N)N)C(=O)N[C@H](CCC(N)=O)C(=O)N[C@H](CCCNC(=N)N)C(=O)N[C@H](CCCNC(=N)N)C(=O)N[C@H](CCCNC(=N)N)C(=O)N[C@H](CSSC[C@@H](NC(=O)[C@@H](CCCNC(=N)N)NC(=O)[C@@H](CCCNC(=N)N)NC(=O)[C@@H](CCCNC(=N)N)NC(=O)[C@@H](CCC(N)=O)NC(=O)[C@@H](CCCNC(=N)N)NC(=O)[C@@H](CCCNC(=N)N)NC(=O)[C@@H](CCCCN)NC(=O)[C@@H](CCCCN)NC(=O)[C@@H](CCCNC(=N)N)NC(=O)CN)C(N)=O)C(N)=O
EC50 (Human alphaherpesvirus 1 [4]): 34 µM
EC50 (Human alphaherpesvirus 1 [5]): 0.4 µM
EC50 (Human alphaherpesvirus 1 [2]): 0.6 µM
Activity (Vero): Non-toxic

EC50 (Human alphaherpesvirus 1 [2]): 37 µM
SMILES: CCCC[C@H](NC(=O)[C@H](CCCC)NC(=O)[C@H](CCC(N)=O)NC(=O)[C@H](CCCNC(=N)N)NC(=O)[C@H](CCCNC(=N)N)NC(=O)[C@H](CCCCN)NC(=O)[C@H](CCCCN)NC(=O)[C@H](CCCNC(=N)N)NC(=O)CNC(=O)CCCCCNC(=O)CCCC[C@@H]1SC[C@@H]2NC(=O)N[C@@H]21)C(=O)N[C@@H](CCCNC(=N)N)C(=O)N[C@@H](CS)C(=O)O
Activity (Vero): Non-toxic

SMILES: N=C(N)NCCC[C@@H](NC(=O)CN)C(=O)N[C@H](CCCCN)C(=O)N[C@H](CCCCN)C(=O)N[C@H](CCCNC(=N)N)C(=O)N[C@H](CCCNC(=N)N)C(=O)N[C@H](CCC(N)=O)C(=O)N[C@H](CCCNC(=N)N)C(=O)N[C@H](CCCNC(=N)N)C(=O)N[C@H](CCCNC(=N)N)C(=O)N[C@H](CS)C(=O)O
Activity (Human alphaherpesvirus 1 [6]): Active
EC50 (Human alphaherpesvirus 1 [4]): 150 µM
EC50 (Human alphaherpesvirus 1 [5]): 5.4 µM
EC50 (Human alphaherpesvirus 1 [2]): 2.5 µM
EC50 (Human alphaherpesvirus 2 [7]): 7.7 µM
Activity (Vero): Non-toxic
EC50 (Human alphaherpesvirus 2 [8]): 1.3 µM

SMILES: N=C(N)NCCC[C@@H](NC(=O)CN)C(=O)N[C@H](CCCCN)C(=O)N[C@H](CCCCN)C(=O)N[C@H](CCCNC(=N)N)C(=O)N[C@H](CCCNC(=N)N)C(=O)N[C@H](CCC(N)=O)C(=O)N[C@H](CCCNC(=N)N)C(=O)N[C@H](CCCNC(=N)N)C(=O)N[C@H](CCCNC(=N)N)C(=O)N[C@H](CS)C(N)=O
EC50 (Human alphaherpesvirus 1 [4]): 200 µM
EC50 (Human alphaherpesvirus 1 [5]): 1.1 µM
EC50 (Human alphaherpesvirus 2 [9]): 81 µM
EC50 (Human alphaherpesvirus 1 [2]): 0.9 µM
Activity (Vero): Non-toxic
EC50 (Human alphaherpesvirus 2 [8]): 2.5 µM
EC50 (Human alphaherpesvirus 1 [10]): 0.3 µM

SMILES: CCCC[C@H](NC(=O)[C@H](CCCNC(=N)N)NC(=O)CN)C(=O)N[C@@H](CCCC)C(=O)N[C@@H](CCCNC(=N)N)C(=O)N[C@@H](CCCNC(=N)N)C(=O)N[C@@H](CCC(N)=O)C(=O)N[C@@H](CCCNC(=N)N)C(=O)N[C@@H](CCCNC(=N)N)C(=O)N[C@@H](CCCNC(=N)N)C(=O)N[C@@H](CS)C(N)=O
EC50 (Human alphaherpesvirus 1 [4]): 115 µM
EC50 (Human alphaherpesvirus 1 [5]): 92 µM
EC50 (Human alphaherpesvirus 1 [2]): 9.6 µM
Activity (Vero): Non-toxic
Activity (Human alphaherpesvirus 1 [11]): Active

SMILES: CCCC[C@H](NC(=O)[C@H](CCCC)NC(=O)[C@H](CCC(N)=O)NC(=O)[C@H](CCCNC(=N)N)NC(=O)[C@H](CCCNC(=N)N)NC(=O)[C@H](CCCCN)NC(=O)[C@H](CCCCN)NC(=O)[C@H](CCCNC(=N)N)NC(=O)CN)C(=O)N[C@@H](CCCNC(=N)N)C(=O)N[C@@H](CS)C(=O)O
EC50 (Human alphaherpesvirus 1 [4]): 900 µM
EC50 (Human alphaherpesvirus 1 [5]): 230 µM
EC50 (Human alphaherpesvirus 1 [2]): 48 µM
Activity (Vero): Non-toxic

SMILES: N=C(N)NCCC[C@H](NC(=O)CN)C(=O)N[C@@H](CCCCN)C(=O)N[C@@H](CCCCN)C(=O)N[C@@H](CCCNC(=N)N)C(=O)N[C@@H](CCCNC(=N)N)C(=O)N[C@@H](CCC(N)=O)C(=O)N[C@@H](CCCNC(=N)N)C(=O)N[C@@H](CCCNC(=N)N)C(=O)N[C@@H](CCCNC(=N)N)C(=O)N[C@@H](CS)C(N)=O
EC50 (Human alphaherpesvirus 1 [4]): 390 µM
EC50 (Human alphaherpesvirus 1 [5]): 3.9 µM
EC50 (Human alphaherpesvirus 1 [2]): 0.9 µM
Activity (Vero): Non-toxic

SMILES: N=C(N)NCCC[C@H](NC(=O)CN)C(=O)N[C@@H](CCCCN)C(=O)N[C@@H](CCCCN)C(=O)N[C@@H](CCCNC(=N)N)C(=O)N[C@@H](CCCNC(=N)N)C(=O)N[C@@H](CCC(N)=O)C(=O)N[C@@H](CCCNC(=N)N)C(=O)N[C@@H](CCCNC(=N)N)C(=O)N[C@@H](CCCNC(=N)N)C(=O)N[C@@H](CS)C(=O)O
EC50 (Human alphaherpesvirus 1 [4]): 96 µM
EC50 (Human alphaherpesvirus 1 [5]): 3.3 µM
EC50 (Human alphaherpesvirus 1 [2]): 3.1 µM
Activity (Human alphaherpesvirus 1 [12]): 2.5%
Activity (Human alphaherpesvirus 1 [13]): Active
Activity (Vero): Non-toxic
Activity (Human alphaherpesvirus 1 [14]): 6%

SMILES: N=C(N)NCCC[C@H](NC(=O)[C@H](CCCNC(=N)N)NC(=O)[C@H](CCCNC(=N)N)NC(=O)[C@H](CCC(N)=O)NC(=O)[C@H](CCCNC(=N)N)NC(=O)[C@H](CCCNC(=N)N)NC(=O)[C@H](CCCCN)NC(=O)[C@H](CCCCN)NC(=O)[C@H](CCCNC(=N)N)NC(=O)CN)C(N)=O
EC50 (Human alphaherpesvirus 1 [4]): > 1200 µM
EC50 (Human alphaherpesvirus 1 [5]): > 1200 µM
EC50 (Human alphaherpesvirus 1 [2]): 1 µM
Activity (Vero): Non-toxic
EC50 (Human alphaherpesvirus 1 [10]): 0.3 µM

SMILES: N=C(N)NCCC[C@H](NC(=O)CNC(=O)CCCCCNC(=O)CCCC[C@@H]1SC[C@@H]2NC(=O)N[C@@H]21)C(=O)N[C@@H](CCCCN)C(=O)N[C@@H](CCCCN)C(=O)N[C@@H](CCCNC(=N)N)C(=O)N[C@@H](CCCNC(=N)N)C(=O)N[C@@H](CCC(N)=O)C(=O)N[C@@H](CCCNC(=N)N)C(=O)N[C@@H](CCCNC(=N)N)C(=O)N[C@@H](CCCNC(=N)N)C(=O)N[C@@H](CS)C(N)=O
EC50 (Human alphaherpesvirus 1 [2]): 5.7 µM
Activity (Vero): Non-toxic

SMILES: N=C(N)NCCC[C@@H](NC(=O)CN)C(=O)N[C@H](CCCCN)C(=O)N[C@H](CCCCN)C(=O)N[C@H](CCCNC(=N)N)C(=O)N[C@H](CCCNC(=N)N)C(=O)N[C@H](CCC(N)=O)C(=O)N[C@H](CCCNC(=N)N)C(=O)N[C@H](CCCNC(=N)N)C(=O)N[C@H](CCCNC(=N)N)C(=O)N1CCC[C@@H]1C(N)=O
EC50 (Human alphaherpesvirus 1 [4]): 1050 µM
EC50 (Human alphaherpesvirus 1 [5]): > 1200 µM
EC50 (Human alphaherpesvirus 1 [2]): 0.7 µM
Activity (Vero): Non-toxic
EC50 (Human alphaherpesvirus 1 [10]): 0.3 µM
